Results pooled from the literature.
CDK2 with cyclin A: Cyclin-dependent kinase 2, with cyclin A (CDK2, Homo sapiens, UniProt P24941)
CDK2: Cyclin-dependent kinase 2 (CDK2, Homo sapiens, UniProt P24941)
CDK2 with cyclin E: Cyclin-dependent kinase 2, with cyclin E (CDK2, Homo sapiens, UniProt P24941)

Structure (SMILES)	target	effect on	action	technique	tested at	quantity	result
CS(=O)(=O)CCNCc1ccc(-c2ccc3ncnc(Nc4ccc(OCc5cccc(F)c5)c(Cl)c4)c3c2)o1	CDK2 with cyclin A	cell-free assay			0.5 µM	remaining signal	94.5%
O=C(Nc1cnn(-c2csc(C(=O)NC3COC3)c2)c1)Nc1c(F)cccc1Cl	CDK2 with cyclin A	enzyme activity	inhibitor		5 µM	remaining activity	93.8%
CC(C)CC(=O)N1CCc2nc(-c3ccc(Br)cc3)nc(N(C)Cc3ccccc3)c2C1	CDK2	cell-free assay		competition with immobilised ligand	0.1 µM	remaining binding	80%
Cc1cc(NC(=O)c2cccc3cc(-c4cccc5[nH]nc(N)c45)ccc23)ccc1F	CDK2 with cyclin A	enzyme activity	inhibitor		0.1 µM	activity vs control	100%
N#Cc1c(NC(=O)c2cccc3ccccc23)sc2c1CCCC2	CDK2 with cyclin E	cell-free assay			0.5 µM	remaining signal	89.1%
Cn1c2c(Cl)c(Cl)ccc2c2cc(N)[nH]c(=O)c21	CDK2	thermal stability		DSF	10 µM	ΔTm	2.2 °C
Cn1cc(Cl)c2c(Oc3c(F)cc(Nc4cc(Cl)nc(N)n4)cc3F)ccnc21	CDK2	cell-free assay		competition with immobilised ligand	0.1 µM	remaining binding	100%
Cc1ccc(C(=O)NCc2ccsc2)cc1C#Cc1cn(C(C)C)c2ncnc(N)c12	CDK2 with cyclin E	enzyme activity	inhibitor		1 µM	activity vs control	108%
COc1cc2c(Nc3ccc(Br)cc3F)ncnc2cc1OCC1CCN(C)CC1	CDK2 with cyclin E	cell-free assay			0.5 µM	remaining signal	101%
CCN1CCC2(CC1)NC(=O)c1c(c3ccc(Cl)c(Cl)c3n1C)C2C#N (racemic)	CDK2	thermal stability		DSF	10 µM	ΔTm	0 °C
CC(C)c1ccc(NC(=O)c2cccs2)c(-c2nc3ccccc3[nH]c2=O)c1	CDK2 with cyclin A	enzyme activity	inhibitor		1 µM	activity vs control	96%
Cc1ccc(NC(=O)c2ccc(C)c(C(F)(F)F)c2)cc1C#Cc1nn(C2CCC(O)CC2)c2ncnc(N)c12 (centres unmarked)	CDK2 with cyclin A	cell-free assay			10 µM	remaining signal	100%
Nc1ncnc2occ(-c3ccc(NC(=O)Nc4cc(C(F)(F)F)ccc4F)cc3)c12	CDK2	cell-free assay	inhibitor		20 µM	remaining signal	0.1%
O=C1NC(=O)c2cc(Nc3ccc(F)cc3)c(Nc3ccc(F)cc3)cc21	CDK2 with cyclin A	cell-free assay			0.5 µM	remaining signal	95.3%
Cc1sc(C(=O)NC2COC2)cc1-n1cc(NC(=O)Nc2c(F)cccc2Cl)cn1	CDK2 with cyclin E	enzyme activity	inhibitor		10 µM	remaining activity	106%
CCC(=O)N[C@@H]1CC[C@H](C(=O)N(C)c2ccc(-c3nc4ccccc4o3)cc2)C1	CDK2	cell-free assay		competition with immobilised ligand	1 µM	remaining binding	100%

Structure (SMILES)	target	effect on	action	technique	tested at	quantity	result
CN(C)C1CCN(CC#Cc2nn(C3CCCC3)c3nc(NCc4ccccc4)ncc23)C1 (centres unmarked)	CDK2 with cyclin A	enzyme activity	inhibitor	FRET	1 µM	inhibition	9%
N#CCCc1ccc2c(c1)-c1[nH]c3ccc([N+](=O)[O-])cc3c1CC(=O)N2	CDK2 with cyclin A	cell-free assay			0.5 µM	remaining signal	2.93%
Cn1c2c(c3ccc(Cl)c(Cl)c31)C(C#N)C1(CCOCC1)NC2=O (centres unmarked)	CDK2	thermal stability		DSF	10 µM	ΔTm	0 °C
O=C(Nc1cnn(-c2csc(C(=O)NC3COC3)c2)c1)Nc1ccccc1Cl	CDK2 with cyclin E	enzyme activity	inhibitor		5 µM	remaining activity	99%
Cn1c2c(c3ccc(Cl)c(Cl)c31)C(C#N)C1(CCNCC1)NC2=O (racemic)	CDK2	thermal stability		DSF	10 µM	ΔTm	0.1 °C
COc1cc2c(cc1OC)-c1[nH]nc(Nc3cccc(F)c3)c1C2	CDK2 with cyclin A	cell-free assay			0.5 µM	remaining signal	87.5%
C[C@H](NC(=O)c1cnc2n1[C@](C)(Cc1ccc(C#N)cc1)C(=O)N2c1cc(Cl)c(F)c(Cl)c1)C(=O)NC1(c2ccccn2)CC1	CDK2	cell-free assay		competition with immobilised ligand	1 µM	remaining binding	100%
FC(F)(F)Oc1cccc(-c2cnc3ccc(-c4ccncc4)nn23)c1	CDK2 with cyclin A	enzyme activity	inhibitor	radiometric	5 µM	activity vs control	10%
CN(c1ccnc(CNc2nc(Nc3ccc4c(c3)CC(=O)N4)ncc2C(F)(F)F)n1)S(C)(=O)=O	CDK2	cell-free assay		competition with immobilised ligand	1 µM	remaining binding	89%
Cn1c2c(c3ccc(Cl)c(Cl)c31)C(C#N)C1(CCCC1)NC2=O (centres unmarked)	CDK2	thermal stability		DSF	10 µM	ΔTm	-0.5 °C
CCS(=O)(=O)c1cc2cc(C[C@@](O)(CC(C)(C)c3ccc(F)cc3C(N)=O)C(F)(F)F)[nH]c2cn1	CDK2	cell-free assay		competition with immobilised ligand	1 µM	remaining binding	96%
CC(C)[C@H](CO)Nc1nc(Nc2cccc(Cl)c2)c2ncn(C(C)C)c2n1	CDK2 with cyclin E	cell-free assay			0.5 µM	remaining signal	9.88%
CN(C(=O)c1ccccc1)c1cc(N(C)c2ccc3c(c2)CCc2ccc(C(=O)NCCN4CCOCC4)cc2C3=O)ccc1F	CDK2	cell-free assay		competition with immobilised ligand	1 µM	remaining binding	96%
O=C1Cc2c([nH]c3ccc([N+](=O)[O-])cc23)-c2ccccc2N1	CDK2 with cyclin A	cell-free assay			0.5 µM	remaining signal	8.37%
Cc1c[nH]c2nccc(Oc3c(F)cc(Nc4cc(Cl)nc(N)n4)cc3F)c12	CDK2	cell-free assay		competition with immobilised ligand	0.1 µM	remaining binding	99%
Cn1c2c(Cl)c(Cl)ccc2c2cn[nH]c(=O)c21	CDK2	thermal stability		DSF	10 µM	ΔTm	0.6 °C
